# Results taken from ChEMBL document CHEMBL3425404, “Structure-activity relationship in a purine-scaffold compound series with selectivity for the endoplasmic reticulum Hsp90 paralog Grp94” (J Med Chem, 2015).
# Active and inactive are the calls of the source. The calls are words filed in the database; no cut-off is given here.
# Key:
# [1] = species: Homo sapiens; experiment: Selectivity ratio of IC50 for recombinant Hsp90beta (unknown origin) to IC50 for recombinant Grp94 (unknown origin)
# [2] = species: Homo sapiens; experiment: Selectivity ratio of IC50 for recombinant Trap1 (unknown origin) to IC50 for recombinant Grp94 (unknown origin)
# [3] = molecular target: Endoplasmin (Homo sapiens) (UniProt P14625); experiment: Inhibition of Grp94 in HEK293T cells assessed as downregulation of TLR9 protein expression in post ER compartment after 24 hrs by confocal microscopic analysis; assay type: cell-based; settings: HEK-293T
# Method in brief: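 HEK293T cells were transfected with HA-tagged human TLR9 and split onto chamber slides 24 h later. They were then treated 24 h at varying concentrations. Cells were fixed in 4% paraformaldehyde, permeabilized with Triton X-100 and blocked in 3% BSA. They were stained with anti-HA then Cy3 secondary, with DAPI. Imaging was by confocal microscopy, and fluorescence intensity was normalized to cell number.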
# [4] = molecular target: Endoplasmin (Mus musculus) (UniProt P08113); experiment: Inhibition of Grp94 in mouse RAW264.7 cells assessed as inhibition of CpG-induced TNFalpha production after 18 hrs by ELISA; assay type: cell-based
# [5] = molecular target: Endoplasmin (Mus musculus) (UniProt P08113); experiment: Inhibition of Grp94 in mouse differentiated C2C12 cells assessed as inhibition of IGF-2 secretion after 24 hrs by ELISA; assay type: cell-based
# Method in brief: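 C2C12 mouse myoblasts were shifted to differentiation medium (DMEM, 2% horse serum) and treated 24 h with compounds. Medium was captured overnight at 4 °C on anti-IGF-II ELISA plates and detected with biotinylated antibody, HRP-streptavidin and TMB. A450 was read, and IGF-II was quantified against a recombinant IGF-II standard curve.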
# [6] = molecular target: Endoplasmin (Homo sapiens) (UniProt P14625); experiment: Inhibition of Grp94 in human SKBR3 cells overexpressing HER2 assessed as degradation of HER2 at 1 to 25 uM after 24 hrs by Western blot analysis; assay type: cell-based; settings: SK-BR-3
# Method in brief: (§1)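 SKBr3 cells were treated 24 h with DMSO vehicle or compound, then lysed in RIPA with protease inhibitors. Lysate (5−50 μg) was run on SDS−PAGE and immunoblotted for HER2 or Hsp70, with β-actin as loading control. Detection was by HRP secondary and ECL, with densitometry. Blots are representative of triplicate experiments.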
# [7] = molecular target: Heat shock protein HSP90 (Homo sapiens) (UniProt P07900+P08238); experiment: Inhibition of HSP90 in human SKBR3 cells assessed as induction of HSP70 activity at 1 to 25 uM after 24 hrs by Western blot analysis; assay type: cell-based; settings: SK-BR-3; method in brief: as §1
# [8] = test system: RAW264.7; experiment: Inhibition of HSP90 in mouse RAW264.7 cells assessed as inhibition of LPS-induced TNFalpha production at 2 to 16 uM after 18 hrs by ELISA; assay type: cell-based
# [9] = test system: Mus musculus; experiment: Acute toxicity in nu/nu athymic mouse xenografted with human MDA-MB-468 cells at 150 mg/kg, ip; assay type: organism-based; set-up: dose 150 mg/kg, route intraperitoneal; settings: in vivo
# Method in brief: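 MDA-MB-468 cells (1 × 10^7) were implanted sc in the right flank and allowed to grow. Tumour-bearing mice (n = 4) received 75 or 150 mg/kg ip and were followed for acute toxicity. Augmentin was given in the drinking water during therapy.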
# [10] = Drug uptake in tumor of nu/nu athymic mouse xenografted with human MDA-MB-468 cells at 75 mg/kg, ip measured at 2 hrs by LC-MS/MS analysis; assay type: ADME, organism-based; set-up: dose 75 mg/kg, route intraperitoneal; settings: read-out: Drug uptake
# Method in brief: (§2)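 Mice bearing subcutaneous MDA-MB-468 breast tumors (1 × 10^7 cells in right flank) got a single 75 mg/kg ip dose, n = 4 per time point. They were sacrificed at 2 and 24 h. Drug in tumor, tissues and plasma was quantified by LC−MS/MS, and tumor-to-tissue or tumor-to-plasma ratios were computed. Mean ± error.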
# [11] = Plasma concentration in nu/nu athymic mouse xenografted with human MDA-MB-468 cells at 75 mg/kg, ip measured at 2 hrs by LC-MS/MS analysis; assay type: ADME, organism-based; set-up: dose 75 mg/kg, route intraperitoneal; method in brief: as §2
# [12] = test system: Nucleic Acid; experiment: Ratio of drug level in tumor to heart in nu/nu athymic mouse xenografted with human MDA-MB-468 cells at 75 mg/kg, ip measured at 24 hrs by LC-MS/MS analysis; assay type: ADME, organism-based; set-up: dose 75 mg/kg, route intraperitoneal; settings: in vivo; method in brief: as §2
# [13] = Ratio of drug level in tumor to plasma in nu/nu athymic mouse xenografted with human MDA-MB-468 cells at 75 mg/kg, ip measured at 24 hrs by LC-MS/MS analysis; assay type: ADME, organism-based; set-up: dose 75 mg/kg, route intraperitoneal; method in brief: as §2
# [14] = Oral bioavailability in B6D2F1 mouse at 10 mg/kg by LC-MS/MS analysis; assay type: ADME, organism-based; settings: in vivo
# Method in brief: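 Male B6D2F1 mice (n = 2 per time point, 20 total) got a single 10 mg/kg iv or oral dose in 30% captisol, 5 mM citrate pH 4.2. Plasma levels at sacrifice times were measured by LC−MS/MS, converted to molar assuming 1 g = 1 mL, and plotted versus time. Oral F was derived.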
# [15] = molecular target: Endoplasmin (Canis lupus familiaris, UniProt P41148); experiment: Binding affinity to canine full-length His-tagged GRP94 (28 to 754 residues lacking 287 to 327 residues) expressed in Escherichia coli by tryptophan fluorescence assay
# [16] = Binding affinity to full length yeast His-tagged Hsp90 (1 to 709) overexpressed in Escherichia coli BL21 Star (DE3) by tryptophan fluorescence assay; set-up: species or system Saccharomyces cerevisiae
# Sequence of Endoplasmin (Mus musculus) (P08113 whole entry): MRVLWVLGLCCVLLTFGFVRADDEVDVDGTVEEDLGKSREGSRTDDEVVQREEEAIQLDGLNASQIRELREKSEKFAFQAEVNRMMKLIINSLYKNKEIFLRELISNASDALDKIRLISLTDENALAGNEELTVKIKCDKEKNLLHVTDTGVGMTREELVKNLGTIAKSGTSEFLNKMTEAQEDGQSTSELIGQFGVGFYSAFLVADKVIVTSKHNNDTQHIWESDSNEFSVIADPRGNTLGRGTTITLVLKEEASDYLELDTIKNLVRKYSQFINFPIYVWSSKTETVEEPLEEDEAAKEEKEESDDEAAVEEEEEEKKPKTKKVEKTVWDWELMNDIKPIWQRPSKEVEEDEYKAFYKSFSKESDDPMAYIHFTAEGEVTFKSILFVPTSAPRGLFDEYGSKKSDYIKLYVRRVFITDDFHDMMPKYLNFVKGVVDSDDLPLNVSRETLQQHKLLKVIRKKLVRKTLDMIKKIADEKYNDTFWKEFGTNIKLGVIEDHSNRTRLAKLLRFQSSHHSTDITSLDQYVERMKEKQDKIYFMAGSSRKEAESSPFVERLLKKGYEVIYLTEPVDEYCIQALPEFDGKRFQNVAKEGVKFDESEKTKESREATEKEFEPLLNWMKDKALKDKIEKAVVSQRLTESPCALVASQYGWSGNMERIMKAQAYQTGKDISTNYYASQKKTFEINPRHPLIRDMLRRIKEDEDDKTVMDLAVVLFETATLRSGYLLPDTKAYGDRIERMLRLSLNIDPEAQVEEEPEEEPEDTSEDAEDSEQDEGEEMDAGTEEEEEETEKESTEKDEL
# Sequence of Endoplasmin (Homo sapiens) (P14625 whole entry): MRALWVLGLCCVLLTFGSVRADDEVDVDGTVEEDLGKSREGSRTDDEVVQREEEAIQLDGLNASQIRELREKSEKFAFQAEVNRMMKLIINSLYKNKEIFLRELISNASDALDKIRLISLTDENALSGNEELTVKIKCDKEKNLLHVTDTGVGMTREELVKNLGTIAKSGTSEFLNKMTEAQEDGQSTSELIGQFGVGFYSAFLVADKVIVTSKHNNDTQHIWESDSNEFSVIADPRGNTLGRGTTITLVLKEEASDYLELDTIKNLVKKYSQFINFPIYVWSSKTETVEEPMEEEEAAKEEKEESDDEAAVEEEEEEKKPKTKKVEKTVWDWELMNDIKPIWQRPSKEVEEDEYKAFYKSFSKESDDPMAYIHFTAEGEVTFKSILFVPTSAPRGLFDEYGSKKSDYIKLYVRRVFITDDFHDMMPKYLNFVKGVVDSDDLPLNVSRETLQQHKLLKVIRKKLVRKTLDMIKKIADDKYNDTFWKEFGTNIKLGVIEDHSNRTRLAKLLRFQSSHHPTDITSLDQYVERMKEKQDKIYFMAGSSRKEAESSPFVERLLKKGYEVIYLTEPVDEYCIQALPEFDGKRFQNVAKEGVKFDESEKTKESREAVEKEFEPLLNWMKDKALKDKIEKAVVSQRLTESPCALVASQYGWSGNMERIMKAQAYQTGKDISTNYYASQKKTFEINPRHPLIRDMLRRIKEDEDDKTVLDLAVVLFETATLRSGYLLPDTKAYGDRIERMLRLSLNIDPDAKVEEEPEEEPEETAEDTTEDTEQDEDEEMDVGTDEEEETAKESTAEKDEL
# Sequence of Endoplasmin (P41148 22-804 limits assumed): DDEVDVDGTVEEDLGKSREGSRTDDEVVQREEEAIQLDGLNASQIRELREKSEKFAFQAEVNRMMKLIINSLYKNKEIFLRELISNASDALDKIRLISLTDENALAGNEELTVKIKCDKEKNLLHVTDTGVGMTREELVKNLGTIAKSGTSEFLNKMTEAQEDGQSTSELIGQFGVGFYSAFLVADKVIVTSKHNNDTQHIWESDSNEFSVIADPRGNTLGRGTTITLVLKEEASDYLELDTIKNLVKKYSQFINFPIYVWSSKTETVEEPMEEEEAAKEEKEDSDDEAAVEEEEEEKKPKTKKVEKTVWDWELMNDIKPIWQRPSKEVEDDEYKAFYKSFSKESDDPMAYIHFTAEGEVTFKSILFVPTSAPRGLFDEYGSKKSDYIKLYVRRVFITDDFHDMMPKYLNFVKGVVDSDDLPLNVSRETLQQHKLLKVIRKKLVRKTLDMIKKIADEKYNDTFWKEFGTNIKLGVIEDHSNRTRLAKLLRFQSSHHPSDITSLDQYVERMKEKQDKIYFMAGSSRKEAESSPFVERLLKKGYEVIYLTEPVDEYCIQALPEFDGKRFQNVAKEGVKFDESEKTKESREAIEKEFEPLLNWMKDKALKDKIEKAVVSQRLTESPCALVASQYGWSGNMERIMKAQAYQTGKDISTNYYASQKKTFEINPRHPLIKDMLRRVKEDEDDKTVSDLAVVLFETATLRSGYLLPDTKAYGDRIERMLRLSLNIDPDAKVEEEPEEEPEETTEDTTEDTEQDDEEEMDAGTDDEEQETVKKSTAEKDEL
Kd [15] [nM],Structure (SMILES),Ratio IC50 [1],Ratio IC50 [2],inhibition [3],inhibition [4],inhibition [5],inhibition [6],inhibition [7],inhibition [8],Activity [9],concentration at 2 h [10] [µM],concentration at 2 h [11] [µM],Ratio [12],Kp at 24 h [13],bioavailability [14] [%],Kd [16] [nM]
–,CC(C)NCCCn1c(Sc2cc(Cl)cc(Cl)c2)nc2c(N)ncnc21,> 100,33,Dose-dependent effect,Dose-dependent effect,Dose-dependent effect,Active,inactive,inactive,Non-toxic,850,100,100,200,80,–
520,COC(=O)c1c(O)cc(O)c(Cl)c1CCC(=O)NC1=CC(=O)C(OC)=CC1=O,–,–,–,–,–,–,–,–,–,–,–,–,–,–,870
